For orientation: Ki means the dissociation constant of the complex between target and ligand, obtained from inhibition or displacement. Usually Kd stands for a measure of binding affinity in units of concentration.

We go through 2 compounds from ChEMBL document CHEMBL4706642, “Discovery of a Potent Dual Inhibitor of Acetylcholinesterase and Butyrylcholinesterase with Antioxidant Activity that Alleviates Alzheimer-like Pathology in Old APP/PS1 Mice” (J Med Chem, 2021).

Active and inactive are the calls of the source. The calls are words filed in the database; no cut-off is given here.

For assay [1], the target named is Acetylcholinesterase (Electrophorus electricus) (UniProt O42275). The experiment in a line: Displacement of propidium iodide from PAS-region of electric eel AChE assessed as decrease in fluorescence intensity at 4 to 64 uM by spectrofluorimetric analysis relative to control. The arrangement: scale not given: the % may be the effect or the level left. The settings on record: dose 4-64 µM. The procedure, abridged: (§1)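 Back-titration fluorescence assay using electric eel AChE (type VI-S). Inhibitor was added in successive aliquots from a MeOH stock. Emission was read at 602 nm with excitation at 535 nm, after subtracting blanks. […] Three independent experiments.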

Assay [2] has as its target T1, Acetylcholinesterase (Homo sapiens, UniProt P22303). Briefly: Mixed-type inhibition of recombinant human AChE assessed as dissociation constant for protein-substrate-compound complex using acetylthiocholine iodide as substrate by Cornish-Bowden plot analysis. The method in brief:
(§2)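 Kinetics on human recombinant AChE with acetylthiocholine at 0.113–0.566 mM and inhibitor at 0.17–1.36 nM. Lineweaver–Burk plots were fitted by weighted least squares. Ki was taken as the negative x-intercept of a replot of slopes vs [I]. K'i came from a plot of apparent 1/vmax vs [I]. Two independent experiments, each in triplicate.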

Assay [3] concerns the target T1, Acetylcholinesterase. Briefly: Mixed-type inhibition of recombinant human AChE assessed as inhibition constant using acetylthiocholine iodide as substrate by Cornish-Bowden plot analysis. The method in brief: as §2
In assay [4] the target is T1, Acetylcholinesterase. Briefly: Mixed-type inhibition of recombinant human AChE using varying concentration of acetylthiocholine iodide as substrate at 0.17 to 1.36 nM by Lineweaver-burk plot analysis. The method in brief: as §2
Assay [5] has as its target Acetylcholinesterase (Electrophorus electricus) (UniProt O42275). Briefly: Displacement of propidium iodide from PAS-region of electric eel AChE assessed as decrease in fluorescence intensity by spectrofluorimetric analysis. The procedure, abridged: as §1
In assay [6] the target is Acetylcholinesterase (Electrophorus electricus, UniProt O42275). Briefly: Displacement of propidium iodide from PAS-region of electric eel AChE assessed as dissociation constant by spectrofluorimetric analysis. The method in brief: as §1
The target in another assay is Cholinesterase (Homo sapiens, UniProt P06276). Briefly: Inhibition of human serum BChE using butyrylthiocholineiodide as substrate preincubated for 20 mins followed by substrate addition by Ellman's method relative to parent compound. It is filed as cell-free.
Assay [7] deals with Mus musculus. The experiment in a line: Antialzheimer activity in 11 months old APP/PS1 double mutant-transgenic mouse model assessed as amyloid beta40 levels in hippocampus at 2 mg/kg, ip administered thrice a week for 4 weeks by ELISA (reference value: 8.65 +/- 0.44 pg/ml). The assay is classed as functional. The procedure, abridged: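 Male APP/PS1 mice received 2 mg/kg i.p. in saline (or vehicle), three times weekly for 4 weeks. After the behavioral tests, hippocampus was collected and Aβ40 and Aβ42 were measured with a specific ELISA kit. Mean ± SEM, n = 7 mice per group; one-way ANOVA with Bonferroni post hoc.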
A general note: ELISA stands for enzyme-linked immunosorbent assay.

The test system of assay [8] is Mus musculus. Briefly: Cognitive enhancing effect in 11 months old APP/PS1 double mutant-transgenic mouse model assessed as increase in preference index for object at 2 mg/kg, ip administered thrice a week for 4 weeks by novel object recognition test. The assay is classed as functional, organism-based. The method in brief: (§3)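 Male APP/PS1 mice received 2 mg/kg i.p. in saline (or vehicle), three times per week for 4 weeks. Preference index = time exploring the relocated or novel object divided by total time exploring both objects. Mean ± SEM, n = 7 per group; one-way ANOVA with Bonferroni post hoc.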

In assay [9] the test system is Mus musculus. Briefly: Cognitive enhancing effect in 11 months old APP/PS1 double mutant-transgenic mouse model assessed as increase in preference index for object at 2 mg/kg, ip administered thrice a week for 4 weeks by novel object localization test. It is filed as functional, organism-based. The method in brief: as §3
Assay [10] relates to Mus musculus. Briefly: Antialzheimer activity in 11 months old APP/PS1 double mutant-transgenic mouse model assessed as ratio of amyloid beta42 to amyloid beta40 levels in hippocampus at 2 mg/kg, ip administered thrice a week for 4 weeks by ELISA (reference value: 7.99 +/- 0.60). It is filed as functional.

T1 sequence (P22303 whole entry): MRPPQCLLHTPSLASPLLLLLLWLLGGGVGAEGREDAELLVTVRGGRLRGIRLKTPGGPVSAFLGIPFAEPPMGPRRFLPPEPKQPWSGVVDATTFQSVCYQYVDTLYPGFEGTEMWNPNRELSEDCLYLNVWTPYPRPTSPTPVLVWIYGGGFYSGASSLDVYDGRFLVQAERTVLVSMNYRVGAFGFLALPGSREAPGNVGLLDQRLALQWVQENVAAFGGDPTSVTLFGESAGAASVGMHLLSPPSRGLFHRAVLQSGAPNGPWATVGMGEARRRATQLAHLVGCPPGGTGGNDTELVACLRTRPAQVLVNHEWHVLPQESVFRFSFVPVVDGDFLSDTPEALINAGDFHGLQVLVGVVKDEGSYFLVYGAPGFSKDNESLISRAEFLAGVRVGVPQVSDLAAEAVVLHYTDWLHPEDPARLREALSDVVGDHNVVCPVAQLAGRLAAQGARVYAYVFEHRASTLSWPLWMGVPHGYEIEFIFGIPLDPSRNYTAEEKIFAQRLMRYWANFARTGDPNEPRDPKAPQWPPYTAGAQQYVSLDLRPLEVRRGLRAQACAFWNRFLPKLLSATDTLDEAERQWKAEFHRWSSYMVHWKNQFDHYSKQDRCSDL
Acetylcholinesterase (Electrophorus electricus), sequence (O42275 24-633 limits assumed): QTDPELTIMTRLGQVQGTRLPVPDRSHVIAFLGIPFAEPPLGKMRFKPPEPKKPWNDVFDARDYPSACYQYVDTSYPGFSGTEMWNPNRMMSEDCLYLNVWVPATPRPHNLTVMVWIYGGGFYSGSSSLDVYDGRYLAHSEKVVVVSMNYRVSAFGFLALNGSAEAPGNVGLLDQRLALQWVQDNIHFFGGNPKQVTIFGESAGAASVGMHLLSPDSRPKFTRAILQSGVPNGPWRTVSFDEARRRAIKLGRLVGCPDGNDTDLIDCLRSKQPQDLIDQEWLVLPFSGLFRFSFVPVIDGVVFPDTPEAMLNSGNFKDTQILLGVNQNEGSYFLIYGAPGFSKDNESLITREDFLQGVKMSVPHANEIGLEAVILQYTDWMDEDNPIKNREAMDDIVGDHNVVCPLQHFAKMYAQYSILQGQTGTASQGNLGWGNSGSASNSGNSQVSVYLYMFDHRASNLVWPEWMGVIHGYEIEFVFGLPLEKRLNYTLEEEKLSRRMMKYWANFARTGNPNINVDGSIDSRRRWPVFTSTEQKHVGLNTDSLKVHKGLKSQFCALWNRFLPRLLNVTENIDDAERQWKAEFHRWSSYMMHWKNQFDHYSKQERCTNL
Acetylcholinesterase (Electrophorus electricus, UniProt O42275), sequence (O42275 whole entry): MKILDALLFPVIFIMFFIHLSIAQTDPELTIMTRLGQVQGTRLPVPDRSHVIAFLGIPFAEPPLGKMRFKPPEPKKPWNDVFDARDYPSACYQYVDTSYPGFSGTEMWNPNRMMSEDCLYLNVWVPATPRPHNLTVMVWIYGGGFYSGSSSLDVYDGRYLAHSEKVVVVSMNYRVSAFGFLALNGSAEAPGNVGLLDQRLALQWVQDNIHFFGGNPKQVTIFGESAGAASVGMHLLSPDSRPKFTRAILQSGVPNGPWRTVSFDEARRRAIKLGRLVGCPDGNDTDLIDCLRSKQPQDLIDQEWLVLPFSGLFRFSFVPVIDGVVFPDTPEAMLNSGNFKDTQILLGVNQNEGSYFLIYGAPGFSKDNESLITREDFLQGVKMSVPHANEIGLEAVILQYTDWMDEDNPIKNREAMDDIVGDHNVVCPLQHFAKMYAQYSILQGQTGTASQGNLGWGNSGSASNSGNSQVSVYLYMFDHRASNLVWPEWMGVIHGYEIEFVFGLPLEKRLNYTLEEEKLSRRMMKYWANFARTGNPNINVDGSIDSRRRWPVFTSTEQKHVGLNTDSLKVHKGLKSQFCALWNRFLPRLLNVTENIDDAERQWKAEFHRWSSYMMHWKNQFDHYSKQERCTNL
Cholinesterase, sequence (P06276 whole entry): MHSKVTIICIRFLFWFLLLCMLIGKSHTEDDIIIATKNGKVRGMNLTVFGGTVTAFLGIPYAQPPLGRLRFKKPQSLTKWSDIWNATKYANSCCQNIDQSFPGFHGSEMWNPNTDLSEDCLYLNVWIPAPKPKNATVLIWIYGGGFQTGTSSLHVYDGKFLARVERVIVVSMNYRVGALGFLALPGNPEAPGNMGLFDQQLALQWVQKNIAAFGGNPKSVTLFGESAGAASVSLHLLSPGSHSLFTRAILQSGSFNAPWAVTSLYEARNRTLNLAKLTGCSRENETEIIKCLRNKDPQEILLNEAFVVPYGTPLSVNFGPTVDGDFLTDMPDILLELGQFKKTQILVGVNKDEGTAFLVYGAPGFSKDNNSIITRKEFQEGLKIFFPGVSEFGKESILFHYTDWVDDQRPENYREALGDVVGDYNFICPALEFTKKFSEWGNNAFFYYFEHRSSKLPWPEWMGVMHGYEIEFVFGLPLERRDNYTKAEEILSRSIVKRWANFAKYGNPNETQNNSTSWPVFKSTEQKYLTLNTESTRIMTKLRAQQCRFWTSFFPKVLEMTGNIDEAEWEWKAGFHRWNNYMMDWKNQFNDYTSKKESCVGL

On to `COc1cc(CNC(=O)CCCCCCNc2c3c(nc4cc(Cl)ccc24)CC2C=C(C)CC3C2)ccc1O` (configuration not stated), for which the figures for the Activity in assay [1] and in [5] were 23% and “Dose-dependent effect”, respectively. In addition, the Ki at Acetylcholinesterase [2] was 940 pM; on Acetylcholinesterase [3], 680 pM. Besides, the Kd at Acetylcholinesterase [4] was found to be 940 pM; at Acetylcholinesterase [6] it was 3590 pM. For the same compound, at Acetylcholinesterase [4] (dose 0.17-1.36 nM), the inhibition entry was “Active”.

`COc1cc(CNC(=O)Cc2cn(CCCCC3=CC4Cc5nc6cc(Cl)ccc6c(N)c5C(C3)C4)nn2)ccc1O` (configuration not stated): on Cholinesterase, the fold change (FC) was found to be 25. Also, in the assay with Mus musculus [7], the Activity turned out to be 18.4 pg/mL. Also, the result in the assay with Mus musculus [8] and in the assay on Mus musculus [9] was Active. For the same compound, the Ratio in the assay with Mus musculus [10] is 3.42.
